How the values were obtained:
[1] = biological target: T1, Receptor tyrosine-protein kinase erbB-2 (Homo sapiens, UniProt P04626); test: Inhibition of human recombinant cytoplasmic HER2 kinase expressed in Sf9 cells
[2] = biological target: Epidermal growth factor receptor (Homo sapiens, UniProt P00533)
[3] = tested on: HT-29; test: Antiproliferative activity against human HT29 cells
[4] = tested on: NCI-N87; test: Antiproliferative activity against human N87 cells; assay type: functional, cell-based
[5] = tested on: A2780; test: Antiproliferative activity against human A2780 cells; assay type: functional, cell-based
[6] = tested on: Liver; test: Metabolic stability in mouse liver microsomes assessed as rate of metabolism per mg protein at 3 uM after 10 mins; assay type: ADME, Microsome
Procedure, shortened: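 Test compound at 3 µM incubated 10 min with mouse liver microsomes plus NADPH. Rate of metabolism expressed as nmol min⁻¹ mg protein⁻¹.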

[7] = Antitumor activity against human GEO cells xenografted athymic mouse at 60 mg/kg, sc QD for 21 days; assay type: functional; details: po, 504 h, read-out: TGI, in the assay text read “po QD” for “sc QD”
Procedure, shortened: (§1)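 Tumor cells were implanted subcutaneously in athymic mice and staged to about 100 mg before dosing, with drug given orally. […] Probability was assessed for median tumor weight at the end of treatment.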

[8] = tested on: NCI-N87; test: Antitumor activity against human N87 cells xenografted athymic mouse at 30 mg/kg, sc QD for 14 days; assay type: functional; details: NCI-N87, po, 336 h, read-out: TGI, in the assay text read “po QD” for “sc QD”; procedure, shortened: as §1
[9] = Inhibition of PKA; parameters: species or system Homo sapiens
Procedure, shortened: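 IC50 values are means of at least three determinations, with variability around the mean under 15%.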

[10] = Antitumor activity against human GEO cells xenografted athymic mouse at 240 mg/kg, sc QD for 21 days; assay type: functional; details: po, 504 h, read-out: TGI, in the assay text read “po QD” for “sc QD”; procedure, shortened: as §1
[11] = tested on: Mus musculus; test: AUC in BALB/C mouse at 50 mg/kg, po after 4 hrs; assay type: ADME, organism-based, Plasma; parameters: time < 4 hr, dose 50 mg/kg, route oral; details: in vivo
Procedure, shortened: (§2)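 Single oral 50 mg/kg dose in male Balb/C mice. AUC taken over 4 h, and plasma concentration measured at 4 h.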

[12] = tested on: Mus musculus; test: Toxicity in mouse at 240 mg/kg, po; details: in vivo
[13] = tested on: Mus musculus; test: Toxicity in mouse assessed as wieght loss at 240 mg/kg, po; details: in vivo
[14] = tested on: NCI-N87; test: Antitumor activity against human N87 cells xenografted athymic mouse at 240 mg/kg, sc QD for 14 days; assay type: functional; details: NCI-N87, po, 336 h, read-out: TGI, in the assay text read “po QD” for “sc QD”; procedure, shortened: as §1
[15] = biological target: MAP kinase p38 (Homo sapiens, UniProt O15264+Q15759+Q16539+P53778); test: Inhibition of p38 kinase; assay type: protein assay
Procedure, shortened: (§3)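 Kinase panel values are IC50s reported as the mean of at least three determinations, with variability around the mean under 15%.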

[16] = biological target: Hepatocyte growth factor receptor (Homo sapiens, UniProt P08581); test: Inhibition of Met kinase; procedure, shortened: as §3
Sequence of Hepatocyte growth factor receptor (P08581 whole entry): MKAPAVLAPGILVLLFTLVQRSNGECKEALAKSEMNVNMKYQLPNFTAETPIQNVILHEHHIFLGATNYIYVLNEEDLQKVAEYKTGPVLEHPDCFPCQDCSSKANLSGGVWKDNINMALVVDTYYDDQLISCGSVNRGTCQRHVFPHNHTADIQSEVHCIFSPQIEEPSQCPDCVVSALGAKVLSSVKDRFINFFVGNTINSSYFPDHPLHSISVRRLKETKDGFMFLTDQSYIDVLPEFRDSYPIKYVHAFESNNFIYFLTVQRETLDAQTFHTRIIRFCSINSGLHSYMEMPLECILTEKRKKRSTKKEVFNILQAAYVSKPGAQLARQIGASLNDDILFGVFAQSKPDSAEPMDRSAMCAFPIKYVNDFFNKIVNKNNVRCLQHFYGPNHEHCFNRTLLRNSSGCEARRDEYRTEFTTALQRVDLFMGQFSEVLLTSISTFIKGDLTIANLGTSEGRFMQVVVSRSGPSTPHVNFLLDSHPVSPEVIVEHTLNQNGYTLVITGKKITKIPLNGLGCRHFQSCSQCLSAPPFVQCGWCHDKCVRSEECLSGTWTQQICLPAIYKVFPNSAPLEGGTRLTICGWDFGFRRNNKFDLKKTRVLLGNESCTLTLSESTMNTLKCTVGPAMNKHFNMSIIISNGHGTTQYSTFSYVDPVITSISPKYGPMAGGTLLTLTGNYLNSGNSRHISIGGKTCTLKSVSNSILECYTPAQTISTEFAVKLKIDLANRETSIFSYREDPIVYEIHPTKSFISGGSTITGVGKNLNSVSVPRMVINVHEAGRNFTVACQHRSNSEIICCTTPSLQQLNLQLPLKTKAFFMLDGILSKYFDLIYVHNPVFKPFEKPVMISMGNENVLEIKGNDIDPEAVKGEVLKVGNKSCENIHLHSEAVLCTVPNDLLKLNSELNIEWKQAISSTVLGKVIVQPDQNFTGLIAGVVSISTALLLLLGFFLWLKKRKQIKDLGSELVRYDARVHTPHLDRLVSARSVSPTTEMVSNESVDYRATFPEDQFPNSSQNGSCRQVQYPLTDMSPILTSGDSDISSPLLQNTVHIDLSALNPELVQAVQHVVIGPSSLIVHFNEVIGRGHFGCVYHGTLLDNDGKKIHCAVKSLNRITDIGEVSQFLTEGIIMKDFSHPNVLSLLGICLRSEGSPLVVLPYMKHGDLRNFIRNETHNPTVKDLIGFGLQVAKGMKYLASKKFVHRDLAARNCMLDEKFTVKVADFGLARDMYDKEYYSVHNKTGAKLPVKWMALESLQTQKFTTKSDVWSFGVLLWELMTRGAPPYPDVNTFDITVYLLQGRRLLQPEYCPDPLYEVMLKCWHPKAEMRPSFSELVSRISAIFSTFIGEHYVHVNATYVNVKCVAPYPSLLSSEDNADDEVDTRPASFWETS

[17] = Permeability across Caco-2 cell membrane; assay type: ADME, cell-based; details: human, read-out: permeability
[18] = Antitumor activity against human GEO cells xenografted athymic mouse at 120 mg/kg, sc QD for 21 days; assay type: functional; details: po, 504 h, read-out: TGI, in the assay text read “po QD” for “sc QD”; procedure, shortened: as §1
[19] = biological target: T1, Receptor tyrosine-protein kinase erbB-2; test: Inhibition of HER2 phosphorylation in human N87 cells; assay type: cell-based; details: NCI-N87
Procedure, shortened: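 N87 human gastric carcinoma cells, which overexpress EGFR and HER2, were exposed to a range of compound concentrations for 1 h. Cell lysates were then Western blotted with anti-phosphotyrosine and anti-HER2 antibodies to follow HER2 phosphorylation.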

[20] = Plasma concentration in BALB/C mouse at 50 mg/kg, po after 4 hrs; assay type: ADME, organism-based; parameters: dose 50 mg/kg, route oral; procedure, shortened: as §2
[21] = tested on: NCI-N87; test: Antitumor activity against human N87 cells xenografted athymic mouse at 120 mg/kg, sc QD for 14 days; assay type: functional; details: NCI-N87, po, 336 h, read-out: TGI, in the assay text read “po QD” for “sc QD”; procedure, shortened: as §1
[22] = Fraction unbound (%) ligand in mouse serum at 10 uM by equilibrium dialysis; assay type: ADME, cell-free, Plasma
[23] = biological target: Tyrosine-protein kinase Lck (Homo sapiens, UniProt P06239); test: Inhibition of LCK kinase
Sequence of Tyrosine-protein kinase Lck (P06239 whole entry): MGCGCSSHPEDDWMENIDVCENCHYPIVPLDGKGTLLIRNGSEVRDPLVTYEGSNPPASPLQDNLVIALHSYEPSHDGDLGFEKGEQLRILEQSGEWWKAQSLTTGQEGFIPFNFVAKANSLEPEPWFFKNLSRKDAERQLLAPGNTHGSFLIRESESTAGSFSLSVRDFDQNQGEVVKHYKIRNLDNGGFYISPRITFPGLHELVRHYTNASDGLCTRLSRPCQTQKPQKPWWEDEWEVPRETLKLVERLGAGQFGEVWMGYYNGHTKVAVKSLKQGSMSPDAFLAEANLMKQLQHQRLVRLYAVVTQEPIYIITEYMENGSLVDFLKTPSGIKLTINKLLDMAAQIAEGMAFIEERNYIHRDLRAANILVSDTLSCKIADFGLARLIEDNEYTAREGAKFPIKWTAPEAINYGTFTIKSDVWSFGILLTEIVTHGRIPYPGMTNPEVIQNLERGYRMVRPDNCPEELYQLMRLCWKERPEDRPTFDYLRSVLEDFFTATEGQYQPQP
Procedure, shortened: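 IC50 is the mean of at least three determinations, with variability around the mean below 15%.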

[24] = Antitumor activity against human GEO cells xenografted athymic mouse at 30 mg/kg, sc QD for 21 days; assay type: functional; details: po, 504 h, read-out: TGI, in the assay text read “po QD” for “sc QD”; procedure, shortened: as §1
[25] = tested on: NCI-N87; test: Antitumor activity against human N87 cells xenografted athymic mouse at 60 mg/kg, sc QD for 14 days; assay type: functional; details: NCI-N87, po, 336 h, read-out: TGI, in the assay text read “po QD” for “sc QD”; procedure, shortened: as §1
[26] = biological target: Vascular endothelial growth factor receptor 2 (Homo sapiens, UniProt P35968); test: Inhibition of VEGFR2; procedure, shortened: as §3

Sequence of Epidermal growth factor receptor (P00533 whole entry): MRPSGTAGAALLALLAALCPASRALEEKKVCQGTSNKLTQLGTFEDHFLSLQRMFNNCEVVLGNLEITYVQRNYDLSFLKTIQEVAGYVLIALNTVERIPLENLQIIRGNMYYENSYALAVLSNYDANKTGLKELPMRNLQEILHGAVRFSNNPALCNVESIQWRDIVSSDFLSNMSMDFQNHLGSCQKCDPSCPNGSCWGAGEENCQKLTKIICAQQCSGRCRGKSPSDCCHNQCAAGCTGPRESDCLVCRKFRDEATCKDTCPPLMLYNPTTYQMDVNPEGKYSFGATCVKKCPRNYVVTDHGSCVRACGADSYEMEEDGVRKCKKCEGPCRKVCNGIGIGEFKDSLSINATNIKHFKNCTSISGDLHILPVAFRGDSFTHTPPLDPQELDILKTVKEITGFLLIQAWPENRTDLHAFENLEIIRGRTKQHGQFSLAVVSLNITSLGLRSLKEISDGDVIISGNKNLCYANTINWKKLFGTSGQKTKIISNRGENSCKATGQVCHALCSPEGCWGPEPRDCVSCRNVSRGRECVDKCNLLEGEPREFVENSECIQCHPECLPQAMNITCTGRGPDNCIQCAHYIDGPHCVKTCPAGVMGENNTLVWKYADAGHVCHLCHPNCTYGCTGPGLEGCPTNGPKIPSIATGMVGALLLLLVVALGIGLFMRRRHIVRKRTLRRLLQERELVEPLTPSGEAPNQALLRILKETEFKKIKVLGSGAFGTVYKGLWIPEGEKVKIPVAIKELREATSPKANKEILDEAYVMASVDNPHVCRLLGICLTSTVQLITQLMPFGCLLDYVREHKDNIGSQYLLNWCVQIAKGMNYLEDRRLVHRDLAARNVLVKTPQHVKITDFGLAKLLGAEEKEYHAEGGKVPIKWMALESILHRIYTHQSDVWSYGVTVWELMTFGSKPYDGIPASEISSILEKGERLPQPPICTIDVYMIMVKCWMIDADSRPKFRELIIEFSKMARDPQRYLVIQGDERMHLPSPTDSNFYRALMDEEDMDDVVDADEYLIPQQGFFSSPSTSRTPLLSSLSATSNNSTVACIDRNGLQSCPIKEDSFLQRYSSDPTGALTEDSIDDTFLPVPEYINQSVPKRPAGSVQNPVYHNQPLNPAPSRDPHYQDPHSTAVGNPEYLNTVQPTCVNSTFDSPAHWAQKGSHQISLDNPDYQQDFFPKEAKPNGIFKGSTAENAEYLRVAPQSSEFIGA
T1 sequence (P04626 whole entry): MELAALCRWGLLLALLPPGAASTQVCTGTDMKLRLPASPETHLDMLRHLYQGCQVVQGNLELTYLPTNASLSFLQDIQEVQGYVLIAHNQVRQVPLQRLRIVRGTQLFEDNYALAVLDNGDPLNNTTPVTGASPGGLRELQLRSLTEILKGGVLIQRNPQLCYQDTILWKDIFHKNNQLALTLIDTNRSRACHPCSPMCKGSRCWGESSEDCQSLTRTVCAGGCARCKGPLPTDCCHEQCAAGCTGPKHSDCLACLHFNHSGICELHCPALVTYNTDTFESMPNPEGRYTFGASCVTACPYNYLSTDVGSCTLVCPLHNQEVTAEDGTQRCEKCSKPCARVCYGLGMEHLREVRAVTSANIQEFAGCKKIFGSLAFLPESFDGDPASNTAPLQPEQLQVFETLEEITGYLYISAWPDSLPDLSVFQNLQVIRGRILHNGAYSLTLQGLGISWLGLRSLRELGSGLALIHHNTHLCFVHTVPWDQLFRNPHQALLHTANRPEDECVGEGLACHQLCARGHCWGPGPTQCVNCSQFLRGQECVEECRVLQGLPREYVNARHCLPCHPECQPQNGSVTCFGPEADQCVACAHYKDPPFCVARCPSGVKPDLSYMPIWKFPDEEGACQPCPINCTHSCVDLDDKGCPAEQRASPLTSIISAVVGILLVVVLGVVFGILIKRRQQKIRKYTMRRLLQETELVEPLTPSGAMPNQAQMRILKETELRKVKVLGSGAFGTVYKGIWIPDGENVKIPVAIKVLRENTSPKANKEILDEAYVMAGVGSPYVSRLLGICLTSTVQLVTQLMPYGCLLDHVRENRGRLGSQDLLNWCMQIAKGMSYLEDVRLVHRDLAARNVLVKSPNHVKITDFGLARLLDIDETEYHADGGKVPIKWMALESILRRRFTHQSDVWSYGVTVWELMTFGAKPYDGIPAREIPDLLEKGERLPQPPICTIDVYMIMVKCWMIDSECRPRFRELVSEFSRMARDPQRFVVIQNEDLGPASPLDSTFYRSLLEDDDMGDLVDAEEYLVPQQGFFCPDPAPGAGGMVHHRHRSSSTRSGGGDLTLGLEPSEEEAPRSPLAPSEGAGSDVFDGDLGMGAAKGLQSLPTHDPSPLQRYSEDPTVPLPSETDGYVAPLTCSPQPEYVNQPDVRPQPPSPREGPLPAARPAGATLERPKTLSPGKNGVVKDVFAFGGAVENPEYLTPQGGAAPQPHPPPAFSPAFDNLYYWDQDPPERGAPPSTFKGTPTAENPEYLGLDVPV

## Cc1ccn2ncnc(Nc3ccc4c(cnn4Cc4cccnc4)c3)c12
[1]
  IC50: 250 nM
[2]
  IC50: 1800 nM

## OCc1ccn2ncnc(Nc3ccc4c(cnn4Cc4cccc(F)c4)c3)c12
[3]
  IC50: > 10000 nM
[1]
  IC50: 110 nM
[4]
  IC50: 7400 nM
[2]
  IC50: 120 nM

## Fc1cccc(Cn2ncc3cc(Nc4ncnn5ccc(COC[C@H]6CNCCO6)c45)ccc32)c1
[5]
  IC50: > 10000 nM
[1]
  IC50: 60 nM
[4]
  IC50: 130 nM
[2]
  IC50: 83 nM

## NCCCCOCc1ccn2ncnc(Nc3ccc4c(cnn4Cc4cccc(F)c4)c3)c12
[1]
  IC50: 130 nM
[2]
  IC50: 160 nM

## C[C@@H](c1ccccc1)n1ncc2cc(Nc3ncnn4ccc(COC[C@@H]5CNCCO5)c34)ccc21
[1]
  IC50: 850 nM
[4]
  IC50: 2200 nM
[2]
  IC50: 690 nM

## Cc1ccn2ncnc(Nc3ccc(F)c(Cl)c3)c12
[1]
  IC50: > 1000 nM

## Fc1cccc(COc2ccc(Nc3ncnn4ccc(COC[C@@H]5CNCCO5)c34)cc2Cl)c1
[4]
  IC50: 610 nM

## Fc1cccc(Cn2ncc3cc(Nc4ncnn5ccc(COC6CCNCC6)c45)ccc32)c1
[6]
  Stability: 0.02 nmol/min/mg
[5]
  IC50: 6000 nM
[1]
  IC50: 70 nM
[4]
  IC50: 330 nM
[2]
  IC50: 73 nM

## Fc1cccc(Cn2ncc3cc(Nc4ncnn5ccc(COC[C@H]6CCCNC6)c45)ccc32)c1
[5]
  IC50: 7400 nM
[1]
  IC50: 170 nM
[4]
  IC50: 980 nM
[2]
  IC50: 190 nM

## COc1cn2ncnc(Nc3ccc4c(cnn4Cc4cccc(F)c4)c3)c2c1COC[C@@H]1CNCCO1
[1]
  IC50: 250 nM
[4]
  IC50: 3400 nM
[2]
  IC50: 430 nM

## COC(=O)COCc1ccn2ncnc(Nc3ccc4c(cnn4Cc4cccc(F)c4)c3)c12
[1]
  IC50: 280 nM
[4]
  IC50: 1700 nM
[2]
  IC50: 460 nM

## c1cncc(Cn2ncc3cc(Nc4ncnn5ccc(COC[C@@H]6CNCCO6)c45)ccc32)c1
[1]
  IC50: 410 nM
[4]
  IC50: 550 nM
[2]
  IC50: 810 nM

## C[C@H](c1ccccc1)n1ncc2cc(Nc3ncnn4ccc(COC[C@@H]5CNCCO5)c34)ccc21
[1]
  IC50: 130 nM
[4]
  IC50: 660 nM
[2]
  IC50: 120 nM

## Fc1cccc(Cn2ncc3cc(Nc4ncnn5ccc(COC[C@@H]6CNCCO6)c45)ccc32)c1
[7]
  inhibition in vivo at 60 mg/kg: 55%
[6]
  Stability: 0.07 nmol/min/mg
[8]
  inhibition in vivo at 30 mg/kg: 28%
[9]
  IC50: > 50000 nM
[5]
  IC50: 8700 nM
[10]
  inhibition in vivo at 240 mg/kg: 91%
[1]
  IC50: 55 nM
[11]
  AUC: 29 µM·h
[4]
  IC50: 83 nM
[12]
  Activity: Non-toxic
[13]
  Activity: Non-toxic
[14]
  inhibition in vivo at 240 mg/kg: 111%
[2]
  IC50: 61 nM
[15]
  IC50: > 50000 nM
[16]
  IC50: 6500 nM
[17]
  Papp: 6.4 ×10⁻⁶ cm/s
[18]
  inhibition in vivo at 120 mg/kg: 71%
[19]
  Activity: Dose-dependent effect
[20]
  concentration at 4 h: 5.8 µM
[21]
  inhibition in vivo at 120 mg/kg: 70%
[22]
  fraction unbound at 10 µM: 0.026
[23]
  IC50: > 5000 nM
[24]
  inhibition in vivo at 30 mg/kg: 21%
[25]
  inhibition in vivo at 60 mg/kg: 51%
[26]
  IC50: > 10000 nM

## Cc1ccn2ncnc(Nc3ccc4c(cnn4Cc4ccccn4)c3)c12
[1]
  IC50: 310 nM
[2]
  IC50: 200 nM

## C[C@H](c1cccc(F)c1)n1ncc2cc(Nc3ncnn4ccc(COC[C@@H]5CNCCO5)c34)ccc21
[1]
  IC50: 41 nM
[4]
  IC50: 130 nM
[2]
  IC50: 68 nM

Reference: ChEMBL document CHEMBL1139130, “New C-5 substituted pyrrolotriazine dual inhibitors of EGFR and HER2 protein tyrosine kinases” (Bioorg Med Chem Lett, 2007)
